# From PubChem
# eLon inh: inhibits E. coli Lon protease; purified E. coli Lon protease, fluorescence polarization; inhibition, % at 7.94 µM; 360,000 compounds, 0.42% hits; AID 602123; in the data active means inhibition above about 13%, passing the limit was not always enough;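 further: 0% = enzyme with probe and DMSO and 100% = no enzyme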
# GSTO1 inh: counter-screen for RBBP9 inhibitors: inhibitors of human GSTO1 | recombinant GSTO1, activity-based probe fluorescence polarization | inhibition, % at 5.96 µM | 300,000 compounds, 1.1% hits | AID 1974;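 active means inhibition above the campaign mean inhibition plus 3 SD, cut at about 35% in these data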;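 further: 0% = GSTO1-1 with DMSO and 100% = wells lacking GSTO1-1 enzyme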
# TDP2 absorb: TDP2 (human) inhibition, absorbance primary screen. O95551. recombinant TDP2, T5PNP hydrolysis, p-nitrophenol absorbance 415 nm. inhibition, % at 12.8 µM. 370,000 compounds, 0.34% hits. AID 720702;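 active means inhibition above the mean of all tested compounds plus 3 SD, set per campaign, cut at about 25% in these data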;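 further: 0% = DMSO with enzyme and 100% = buffer with substrate but no TDP2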
#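 Read-out basis: percent inhibition. System: recombinant human TDP2. Buffer or medium: Mg2+-containing Tris-HCl buffer, pH 7.5. Repeats: single replicate. Timing: reaction 2 h, 37 °C. Benchmarks: high control without enzyme, low control DMSO plus TDP2. Probe or stimulus: 5 mM T5PNP. Doses: 12.8 µM only. Measured by: epi absorbance of p-nitrophenol freed from T5PNP by hydrolysis.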
# PRMT1 inh: inhibitors of human PRMT1. recombinant PRMT1, activity-based probe fluorescence polarization. inhibition, % at 2.79 µM. 370,000 compounds, 1.3% hits;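 active means inhibition above about 21% made by adding two undisclosed values, limit read from the data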
# PAD4 FP inh: inhibitors of human PAD4; Q9UM07; recombinant PAD4, RCA probe fluorescence polarization; inhibition, % at 6.36 µM; 330,000 compounds, 0.41% hits;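 active means percent inhibition above a cutoff equal to the mean of all tested compounds plus 3 SD, cut at about 15% in these data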;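 further: 0% = PAD4 with RCA probe and DMSO and 100% = probe without PAD4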
# Target sequence (Q9UM07 whole entry, looked up): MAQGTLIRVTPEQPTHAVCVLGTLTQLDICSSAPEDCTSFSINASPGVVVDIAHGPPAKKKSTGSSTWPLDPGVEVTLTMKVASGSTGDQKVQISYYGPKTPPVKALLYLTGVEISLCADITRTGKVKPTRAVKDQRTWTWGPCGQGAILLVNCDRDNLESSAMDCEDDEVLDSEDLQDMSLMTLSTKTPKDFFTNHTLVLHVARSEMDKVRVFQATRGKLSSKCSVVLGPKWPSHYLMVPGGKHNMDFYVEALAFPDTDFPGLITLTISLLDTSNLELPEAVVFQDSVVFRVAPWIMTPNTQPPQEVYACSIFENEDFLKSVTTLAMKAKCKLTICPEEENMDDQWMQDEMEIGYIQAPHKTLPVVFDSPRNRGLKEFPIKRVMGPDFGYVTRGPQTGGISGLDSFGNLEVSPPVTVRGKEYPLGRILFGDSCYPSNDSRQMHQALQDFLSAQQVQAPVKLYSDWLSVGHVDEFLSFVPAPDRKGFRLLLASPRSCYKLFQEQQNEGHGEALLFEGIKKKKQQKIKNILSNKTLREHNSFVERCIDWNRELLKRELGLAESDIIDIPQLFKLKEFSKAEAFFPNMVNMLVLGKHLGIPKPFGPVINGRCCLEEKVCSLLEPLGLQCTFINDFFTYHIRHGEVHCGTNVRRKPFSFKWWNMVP
# PAD4 FP conf: PAD4 (human) inhibition, confirmed; shares compounds with PAD4 FP inh; 1,200 compounds, 28% hits; recombinant PAD4, RCA probe fluorescence polarization; inhibition, % at 6.36 µM;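 active means mean inhibition across replicates above the hit cutoff set by the earlier primary screen, cut at about 15% in these data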;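 further: inhibitors block active-site labeling by the probe so polarization falls; 0% = PAD4 with probe and DMSO and 100% = probe without PAD4 enzyme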
# * marks the source's active call; other numbers are inactive results; x = no result shown; ! = repeats disagree. Rows were chosen to be rich in hits. Some 2.5% of all compounds tested hit in one or more screens of this group.
SMILES,eLon inh,GSTO1 inh,TDP2 absorb,PRMT1 inh,PAD4 FP inh,PAD4 FP conf
CCc1c(-c2cccc(Cl)c2)ncn1CCc1ccccc1OC,x,x,0,2,x,x
Cc1ccc(-c2csc(NC(=O)CSC3=NCCS3)n2)cc1,8,-14,0,3,20*,16*
CCCCc1cc(=O)oc2cc(O)ccc12,-5,-2,-9,3,24*,4
CC(C)c1onc(C(=O)N2CCCCCC2)c1[N+](=O)[O-],-3,8,-25,-1,-1,x
NC(=O)C1CCN(c2nc(-c3ccc(OCc4ccccc4)cc3)cs2)CC1,x,x,-14,5,x,x
CC(C)N1CCCCC(NC(=O)c2cccc(F)c2)C1=O (stereo unspecified),x,x,5,-4,x,x
COc1ccc(CCC[C@H](CCC(=O)N(c2ccccc2)c2ccccc2)CCc2ccccc2)cc1,x,x,9,-2,x,x
O=C1CC(c2ccc(F)cc2)c2cc3c(cc2N1)CCC3 (stereo unspecified),-10,4,-13,1,16*,0
COc1ccccc1NC(=O)C1CCN(S(C)(=O)=O)CC1,-5,-2,-1,1,0,x
Cc1ccc(-c2nn(-c3ccccc3)cc2C=O)o1,2,5,-4,3,17*,2
Cc1ccc(C(=O)NCC(=O)OCC(=O)NC2CCS(=O)(=O)C2)cc1C (stereo unspecified),-6,0,-1,3,35*,4
COc1ccc(CCn2c(C)cc(C(=O)CSc3nc(N)cc(=O)[nH]3)c2C)cc1,7,-14,10,1,30*,9
COc1ccc(CCNC(=O)COC(=O)c2ccc(C)s2)cc1,-8,x,2,1,81*,-4
CCC1CCCCN1S(=O)(=O)c1ccc2[nH]c(=O)ccc2c1 (stereo unspecified),-8,3,-3,-1,-1,x
O=C(CCNC(=O)c1ccccc1)Nc1ccc(Cl)c(S(=O)(=O)N2CCCCC2)c1,-6,x,-3,4,19*,0
COc1ccc(-c2cc(C(=O)NN=Cc3ccc(C)s3)[nH]n2)cc1,x,x,-3,7,x,x
Cc1cc(O)ccc1N=Cc1c(C(F)(F)F)[nH][nH]c1=O,9,94*,11,25*,98*,2
CS(=O)(=O)c1ccccc1-c1nnc(NC(=O)c2ccc3ncsc3c2)o1,7,4,9,28*,22*,9
COc1ccc(OC)c(C2NC(=O)c3sc(=S)n(-c4ccccc4)c3N2)c1 (stereo unspecified),7,5,13,3,22*,35*
O=C(OCc1cc(=O)n2c(n1)sc1ccccc12)c1ccc(O)cc1,2,-3,14,-1,-6,x
COc1ccccc1C=NN=C1c2ccccc2-c2ccccc21,-3,x,8,2,x,x
Cc1ccc(N(Cc2cc(=O)[nH]c3ccccc23)C(=O)C(C)C)cc1,-1,-16,-12,-5,26*,24*
COc1cc(C2Nc3cc(C)c(C)cc3NC3=C2C(=O)CC(C)(C)C3)ccc1OC(C)=O (stereo unspecified),-11,2,-23,8,0,x
OCc1ccccc1SSc1ccccc1CO,2,21,-4,106*,48*,41*
COC(=O)c1cc(NC(=O)CC2C(=O)NCCN2C(=O)c2ccccc2)cc(C(=O)OC)c1 (stereo unspecified),-10,5,-1,-2,16*,-3
SMILES,eLon inh,GSTO1 inh,TDP2 absorb,PRMT1 inh,PAD4 FP inh,PAD4 FP conf
COC(=O)c1ccc(NC(=O)c2ccc3c(c2)NC(=O)C2CCCN32)cc1 (stereo unspecified),x,x,x,x,-17,x
Brc1ccc(-c2nc(-c3ccncc3)no2)o1,-1,7,3,-3,15*,4
CCC(=O)N(Cc1cc(=O)[nH]c2ccccc12)c1ccccc1C,0,-4,1,1,18*,22*
C=CCC(CC=C)(NC(=O)c1ccccc1C)c1ccccc1,-8,12,-12,-1,17*,8
CCOC(=O)c1c(NC(=O)c2ccccc2C(=O)O)sc2c1CCCC2,-1,-4,-21,7,-2,x
C=CCN1C(=O)[C@@H](CC(=O)NCc2cccs2)[C@]2(C(=O)OC)CCCCC=C12,x,x,-2,2,x,x
CCC[C@H]1[C@@H](NC(=O)NCC)CC[C@@]23CCCN2C(=O)CCC[C@@H]13,x,x,-8,-3,x,x
O=C(O)c1[nH]c2ccccc2c1-c1ccccc1,-5,4,5,0,104*,4
CCSc1nc2ccccc2[nH]1,-5,-2,3,2,17*!,6
Cc1cc(C)nc(NC(=S)NC(=O)c2ccccc2F)n1,-8,-3,7,-2,0,x
CCc1ccc(C(=O)/C=C2\Sc3ccccc3NC2=O)cc1,8,0,-2,14,37*,42*
COc1ccc(/C=C/C(=O)N(C)C2CCS(=O)(=O)C2)cc1OC (stereo unspecified),-5,-3,11,0,15*,-5
CCN(c1ccccc1)S(=O)(=O)c1ccc(C(=O)NNC(=O)c2ccccc2F)cc1,1,x,8,4,16*,2
COC(=O)C1=C(C)N(Cc2ccco2)C(=O)/C1=C\c1ccc(N(C)C)cc1,-1,-23,-2,-3,0,x
O=C(Nc1nc(=O)c2ccccc2s1)c1ccc(F)cc1,0,2,13,48*,16*,1
COc1ccc(C(=O)c2sc3nc(C)cc(-c4cccs4)c3c2N)cc1,-74,x,-5,6,x,x
CC(=O)N1CC[n+]2c(-c3ccc(Cl)cc3Cl)csc21,-6,4,10,57*,16*,5
COc1ccc(C2CC(=O)C(c3ccc(C)cc3)=CN2Cc2ccccc2)cc1 (stereo unspecified),x,x,3,-1,x,x
Clc1ccc([C@H]2OC[C@@]3(CNCCc4c[nH]c5ccccc45)CS[C@H](c4ccc(Cl)cc4)N23)cc1,x,x,-4,-1,x,x
Cc1cc(O)ccc1N/C=C1\CCCC1=O,7,29,-10,30*,41*,0
Cc1cc(C)c2c(c1)-c1c(ssc1=S)C(C)(C)N2C(=O)CN1C(=O)c2ccccc2C1=O,4,-8,1,0,24*,38*
CC[C@H](CCCc1ccc(OC)cc1)CCC(=O)N(c1ccccc1)c1ccccc1,x,x,10,-1,x,x
COc1ccc(N)c2c1C(=O)c1ccccc1C2=O,4,14,-4,-1,33*,10
Cn1cnnc1SCC(=O)Nc1ncc([N+](=O)[O-])s1,-8,x,-5,7,-5,x
CN(c1ccc(C(=O)NCC2CCCO2)cc1)S(C)(=O)=O (stereo unspecified),8,4,2,-2,15*,2
